Measurements gathered from unrelated publications.
Each line is one published result; the experiments were not run side by side.
UGT2B7: UDP-glucuronosyltransferase 2B7 (UGT2B7, Homo sapiens, UniProt P16662)
KCNH2: Voltage-gated inwardly rectifying potassium channel KCNH2 (KCNH2, Homo sapiens, UniProt Q12809)

SMILES | target | assay | test system | setting | quantity | result
C=C1CC[C@@H]2[C@](C)(CO)[C@H](O)CC[C@@]2(C)[C@@H]1/C=C/C1=CCOC1=O | UGT2B7 | enzyme activity, inhibitor |  | 100 µM | inhibition | 80%
CCc1cccc(C(=O)Nc2cc(C)nn2-c2nc(CC)cc(=O)[nH]2)c1 | KCNH2 | ligand displacement, radioligand |  | 10 µM | inhibition | 0%
COc1ccc(CCC2CCCC(CCc3ccc(OC)cc3)N2C[C@@H](O)CO)cc1 (stereo in doubt) | KCNH2 | ion current, inhibitor, patch clamp |  |  | IC50 | ~70 nM
CC(C)N1CCC[C@H]1CNC(=O)c1cn(C2CCCC2)c(=O)c2c1c1ccccc1n2C | KCNH2 | ligand displacement, radioligand |  | 10 µM | inhibition | 39%
Clc1ccc2c(C3CCN(CCc4c[nH]c5ccccc45)CC3)c[nH]c2c1 | KCNH2 | ligand displacement, radioligand |  | 10 µM | inhibition | 99%
CN1CCN(Cc2ccc(NC(=O)c3cncc(C#Cc4cnc(N)c5ncccc45)c3)cc2C(F)(F)F)CC1 | KCNH2 | ion current, inhibitor |  |  | IC50 | > 30000 nM
O=c1ccc2ccccc2o1 | KCNH2 | ligand displacement, radioligand |  | 10 µM, cell membranes | inhibition | -13.1%
O=C(O)C(F)(F)C(F)(F)C(F)(F)C(F)(F)C(F)(F)C(F)(F)C(F)(F)F | Solute carrier organic anion transporter family member 2B1 (SLCO2B1, Homo sapiens, UniProt O94956) | transporter uptake, substrate | CHO | 1 min, pH 7.4 | Km | 149 µM
C=C1CCC2C(C)(CO)C(=O)CCC2(C)C1C=CC1=CCOC1=O (stereo not drawn) | UGT2B7 | enzyme activity, inhibitor |  | 100 µM | inhibition | 90%
